Data as given in article PMC7113734 (Antiviral Research, 2016).
Where two headings read alike, the source gives them in different places.

Columns and labels:
Pharmacokinetics in rats = type: in vivo; conditions: male, Sprague-Dawley, rat, plasma
How it was run: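 Male Sprague-Dawley rats, n = 3 per route. Prodrug given as IV bolus (50 mg/kg, 12.5 mg/mL in 5% DMSO/50% PEG300 in saline) or PO (1000 mg/kg, […] in 2% CMC suspension). Blood sampled over 24 h into sodium fluoride plus citric acid, kept on wet ice <10 min, then centrifuged at 4 °C. Plasma stored at −80 °C; prodrug and active metabolite quantified by UPLC-MS/MS (prodrug LLOQ 0.10 ng/mL).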

HIV-1 integrase = HIV-1 integrase (Human immunodeficiency virus type 1 group M subtype B, UniProt P04585); assay: HIV-1 integrase inhibition assay; type: biochemical
[1] = tested on: HL2/3 cells expressing HIV-1 gp120 and gp41 fusing with HeLa-CD4-LTR-β-gal cells; assay: Fusion inhibition assay; type: cell-based; conditions: Human immunodeficiency virus 1, HL2/3, read-out: Fusion inhibition EC50 ± SD
How it was run: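 HeLa-CD4-LTR-β-Gal cells incubated with test compound for 1 h at 37°C/5% CO2, then co-cultured 48 h with HL2/3 cells. Cells lysed and β-galactosidase expression measured by chemiluminescent Gal-Screen.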

HIV strain 92US727 = assay: Cell-to-cell virus transmission assay in fresh human PBMCs; type: cell-based, HIV-1
How it was run: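 HIV-infected fresh human PBMCs treated 3 days with six concentrations of test compound. Passaged every 3 days for three passages at fixed compound concentration; 80% of culture volume replaced with fresh compound-containing medium and uninfected cells. Cell-free supernatants collected on sub-culture days for RT activity and extracellular p24 antigen. TCID50 per passage by endpoint dilution.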

hERG = hERG (Homo sapiens, UniProt Q12809); assay: Standard hERG test for cardiotoxicity
Sequence of hERG (Q12809 whole entry): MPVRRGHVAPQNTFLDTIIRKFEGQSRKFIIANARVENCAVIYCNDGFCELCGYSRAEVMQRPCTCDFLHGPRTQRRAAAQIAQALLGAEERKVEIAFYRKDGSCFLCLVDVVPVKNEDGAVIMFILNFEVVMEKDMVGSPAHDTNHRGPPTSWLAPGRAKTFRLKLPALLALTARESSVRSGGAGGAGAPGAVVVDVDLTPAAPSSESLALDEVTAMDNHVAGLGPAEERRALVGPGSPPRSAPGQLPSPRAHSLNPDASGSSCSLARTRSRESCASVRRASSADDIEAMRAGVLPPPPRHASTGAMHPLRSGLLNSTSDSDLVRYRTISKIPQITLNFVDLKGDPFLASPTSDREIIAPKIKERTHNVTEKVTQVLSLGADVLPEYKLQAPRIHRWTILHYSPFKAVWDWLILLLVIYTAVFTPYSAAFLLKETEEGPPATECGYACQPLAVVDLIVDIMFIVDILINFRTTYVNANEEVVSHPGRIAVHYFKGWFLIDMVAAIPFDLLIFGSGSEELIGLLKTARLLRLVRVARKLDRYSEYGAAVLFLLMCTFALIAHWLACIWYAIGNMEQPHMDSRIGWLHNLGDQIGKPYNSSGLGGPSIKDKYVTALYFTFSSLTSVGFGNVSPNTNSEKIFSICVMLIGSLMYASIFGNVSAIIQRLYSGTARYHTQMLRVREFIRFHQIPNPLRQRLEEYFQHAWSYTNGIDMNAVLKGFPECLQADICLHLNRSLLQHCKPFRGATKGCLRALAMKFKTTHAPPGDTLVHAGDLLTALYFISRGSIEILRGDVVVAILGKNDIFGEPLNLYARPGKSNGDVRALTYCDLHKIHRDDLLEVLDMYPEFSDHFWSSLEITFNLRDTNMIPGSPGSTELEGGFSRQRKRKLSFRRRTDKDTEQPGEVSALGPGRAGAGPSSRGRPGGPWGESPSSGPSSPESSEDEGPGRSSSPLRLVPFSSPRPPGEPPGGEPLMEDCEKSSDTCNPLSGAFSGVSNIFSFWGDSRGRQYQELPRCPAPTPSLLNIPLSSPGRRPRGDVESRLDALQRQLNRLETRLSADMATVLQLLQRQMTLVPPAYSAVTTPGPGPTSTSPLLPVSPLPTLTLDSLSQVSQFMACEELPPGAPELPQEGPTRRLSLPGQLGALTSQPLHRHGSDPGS

cytochrome P450 enzymes = assay: Inhibition of cytochrome P450 enzymes; type: in vitro ADME
in vitro = conditions: human, CC50 (cytotoxic concentration), fresh human PBMCs
[2] = tested on: drug-resistant HIV-1 strains; assay: Antiviral activity against drug-resistant HIV-1 strains in MT-4; type: cell-based; conditions: MT-4
HIV-1IIIB [3] = assay: Antiviral activity with added serum proteins in CEM-SS cells; type: cell-based
[4] = tested on: clinical HIV-1 subtype B virus 92US723; assay: Antiviral activity with added serum proteins in fresh human PBMCs; type: cell-based; conditions: 50% human serum, AAGP or HSA vs medium only
MT-4 cells = assay: Toxicity to MT-4 cells; type: cell-based; conditions: all assays
[5] = tested on: drug resistant clinical HIV isolates; assay: Antiviral activity against drug-resistant HIV-1 in PBMCs; type: cell-based; conditions: Human immunodeficiency virus 1, PBMC
HIVIIIB = assay: Cell-to-cell virus transmission assay in CEM-SS cells; type: cell-based, HIV-1
[6] = tested on: HIV attachment to HeLa-CD4-LTR-β-gal cells; assay: Attachment inhibition assay; type: cell-based, HIV-1; conditions: Human immunodeficiency virus 1, read-out: Attachment inhibition EC50 ± SD
wild type HIV-1 RT = wild type HIV-1 RT (Human immunodeficiency virus type 1 group M subtype B, UniProt P04585); assay: Biochemical RT inhibition assay
HIV-1 protease = HIV-1 protease (Human immunodeficiency virus type 1 group M subtype B, UniProt P04585); assay: HIV-1 protease inhibition assay; type: biochemical
[7] = tested on: IIIB strain of HIV-1 in CEM-SS cells; assay: Combination drug interaction evaluation; type: cell-based
How it was run: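 CEM-SS cells infected with HIV-1 IIIB; inhibition of cytopathic effect measured for the test compound in two-drug combinations with known anti-HIV agents. Efficacy and toxicity analysed by Prichard–Shipman MacSynergy II. Expected additive inhibition computed from each agent's single-agent dose–response; inhibition above expected at each concentration calculated at 95%, 99% and 99.9% confidence. −99 to −51 μM2% scored antagonistic; <−100 highly antagonistic.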

HIV-1IIIB [8] = assay: Drug-resistant virus selection by serial dose escalation; type: cell-based; conditions: fourteen passages, CEM-SS cells

CCCC(=O)OCSc1ccccc1C(=O)NCCC(N)=O [NS1040, ((2-((3-amino-3-oxopropyl)carbamoyl)phenyl)thio)methyl butyrate]
concentration at 1 h (Pharmacokinetics in rats; iv, 50 mg/kg): < 0.1 ng/mL
concentration at 0.75 h (Pharmacokinetics in rats; po, 1000 mg/kg): < 0.1 ng/mL
EC50 (HIV-1 integrase): > 100 µM
EC50 [1]: > 100 µM
RT (HIV strain 92US727; Passage 1, 5 μM): 222 cpm
TCID50/mL (HIV strain 92US727; Passage 1, 5 μM): 4.18 × 10^2 TCID50/mL
p24 (HIV strain 92US727; Passage 1, 5 μM): 766 pg/mL
RT (HIV strain 92US727; Passage 2, 5 μM): 595 cpm
TCID50/mL (HIV strain 92US727; Passage 2, 5 μM): 6.86 × 10^3 TCID50/mL
p24 (HIV strain 92US727; Passage 2, 5 μM): 1731 pg/mL
RT (HIV strain 92US727; Passage 3, 5 μM): 9728 cpm
TCID50/mL (HIV strain 92US727; Passage 3, 5 μM): 6.52 × 10^4 TCID50/mL
p24 (HIV strain 92US727; Passage 3, 5 μM): 61,967 pg/mL
hERG test for cardiotoxicity (hERG): negative
inhibition of cytochrome P450 enzymes (cytochrome P450 enzymes): neither NS1040 nor MDH-1-38 had significant inhibitory activity
CC50 (in vitro): > 216 µM
EC50 ([2]; Human immunodeficiency virus 1, read-out: Mean EC50 ± SD, AZT- and NNRTI-resistant, RT 4xAZT/L100I): 3.54 ± 2.02 µM
EC50 ([2]; Human immunodeficiency virus 1, read-out: Mean EC50 ± SD, AZT- and NNRTI-resistant, RT 4xAZT/Y181C): 5.24 ± 0.18 µM
EC50 ([2]; Human immunodeficiency virus 1, read-out: Mean EC50 ± SD, AZT-resistant, RT 4xAZT (D67N/K70R/T215Y/K219Q)): 4.24 ± 0.91 µM
EC50 ([2]; Human immunodeficiency virus 1, read-out: Mean EC50 ± SD, Atazanavir-resistant, PR I50L): 1.27 ± 0.19 µM
EC50 ([2]; Human immunodeficiency virus 1, read-out: Mean EC50 ± SD, Didanosine-resistant, RT L74V): 4.59 ± 0.61 µM
EC50 ([2]; Human immunodeficiency virus 1, read-out: Mean EC50 ± SD, Enfuviritide-resistant, Env V38A/N126K): 5.48 ± 0.01 µM
EC50 ([2]; Human immunodeficiency virus 1, read-out: Mean EC50 ± SD, Indinavir-, Ritonavir-resistant, PR I84V): 3.33 ± 0.44 µM
EC50 ([2]; Human immunodeficiency virus 1, read-out: Mean EC50 ± SD, Indinavir-, Ritonavir-resistant, PR V82A): 6.73 ± 1.06 µM
EC50 ([2]; Human immunodeficiency virus 1, read-out: Mean EC50 ± SD, Indinavir-, Ritonavir-resistant, PR V82F/I84V): 3.52 ± 1.7 µM
EC50 ([2]; Human immunodeficiency virus 1, read-out: Mean EC50 ± SD, Lamivudine-resistant, RT M184V): 3.5 ± 1.1 µM
EC50 ([2]; Human immunodeficiency virus 1, read-out: Mean EC50 ± SD, NNRTI-resistant, RT K103N/Y181C): 5.19 ± 0.06 µM
EC50 ([2]; Human immunodeficiency virus 1, read-out: Mean EC50 ± SD, NNRTI-resistant, RT K103N): 5.02 ± 0.14 µM
EC50 ([2]; Human immunodeficiency virus 1, read-out: Mean EC50 ± SD, NNRTI-resistant, RT L100I): 1.61 ± 0.41 µM
EC50 ([2]; Human immunodeficiency virus 1, read-out: Mean EC50 ± SD, NNRTI-resistant, RT V106A): 4.07 ± 0.78 µM
EC50 ([2]; Human immunodeficiency virus 1, read-out: Mean EC50 ± SD, NNRTI-resistant, RT V108I): 4.7 ± 0.17 µM
EC50 ([2]; Human immunodeficiency virus 1, read-out: Mean EC50 ± SD, NNRTI-resistant, RT V179D): 5.01 ± 0.31 µM
EC50 ([2]; Human immunodeficiency virus 1, read-out: Mean EC50 ± SD, NNRTI-resistant, RT Y181C): 4.52 ± 1.07 µM
EC50 ([2]; Human immunodeficiency virus 1, read-out: Mean EC50 ± SD, NNRTI-resistant, RT Y188C): 4.72 ± 0.55 µM
EC50 ([2]; Human immunodeficiency virus 1, read-out: Mean EC50 ± SD, Raltegravir-resistant, IN Q148H/G140S): 4.16 ± 0.26 µM
EC50 ([2]; Human immunodeficiency virus 1, read-out: Mean EC50 ± SD, Saquinavir-resistant, PR G48V/L90M): 1.1 ± 0.32 µM
EC50 ([2]; Human immunodeficiency virus 1, read-out: Mean EC50 ± SD, Tenofovir-resistant, RT K65R): 5.21 ± 0.08 µM
fold decrease in potency (HIV-1IIIB [3]; in the presence of 50% human AB serum): ~4.5 fold
fold decrease in potency (HIV-1IIIB [3]; in the presence of HSA (10 mg/mL)): did not exhibit a significant decrease in potency
change in antiviral activity with serum protein additives [4]: no significant change in antiviral activity
non-toxic up to high test concentration (MT-4 cells): > 100 µM
EC50 ([5]; read-out: PBMC/HIV-1 EC50 ± SD, Multi-drug resistant AD. MDR): 7.21 ± 4.38 µM
EC50 ([5]; read-out: PBMC/HIV-1 EC50 ± SD, Multi-drug resistant MDR769): 4.77 ± 0.95 µM
EC50 ([5]; read-out: PBMC/HIV-1 EC50 ± SD, NNRTI-resistant A17R): 10 ± 4.78 µM
EC50 ([5]; read-out: PBMC/HIV-1 EC50 ± SD, NNRTI-resistant N119): 5.9 ± 1.31 µM
EC50 ([5]; read-out: PBMC/HIV-1 EC50 ± SD, PI-resistant 144-44): 8.38 ± 5.4 µM
EC50 ([5]; read-out: PBMC/HIV-1 EC50 ± SD, PI-resistant 1002-60): 3.66 ± 0.28 µM
EC50 ([5]; read-out: PBMC/HIV-1 EC50 ± SD, PI-resistant 1022-48): 3.45 ± 2.26 µM
EC50 ([5]; read-out: PBMC/HIV-1 EC50 ± SD, PI-resistant 1026-60): 3.29 ± 0.57 µM
EC50 ([5]; read-out: PBMC/HIV-1 EC50 ± SD, PI-resistant 1064-52): 2.62 ± 1.87 µM
EC50 ([5]; read-out: PBMC/HIV-1 EC50 ± SD, Wild Type 92US727): 5.58 ± 0.12 µM
fold less effective than MDH-1-38 at reducing cell to cell HIV transmission (HIVIIIB): approximately 3 fold
RT (HIVIIIB; Passage 1, 2 μM): 27 cpm
TCID50/mL (HIVIIIB; Passage 1, 2 μM): 0 TCID50/mL
p24 (HIVIIIB; Passage 1, 2 μM): 725 pg/mL
RT (HIVIIIB; Passage 2, 2 μM): 1063 cpm
p24 (HIVIIIB; Passage 2, 2 μM): 85,803 pg/mL
RT (HIVIIIB; Passage 3, 2 μM): 7036 cpm
TCID50/mL (HIVIIIB; Passage 3, 2 μM): 1.31 × 10^4 TCID50/mL
p24 (HIVIIIB; Passage 3, 2 μM): 1,570,937 pg/mL
EC50 [6]: > 100 µM
EC50 (wild type HIV-1 RT): > 100 µM
EC50 (HIV-1 protease): > 100 µM
mean synergy volume ([7]; in combination with amprenavir): 111 ± 27.8 μM^2%
mean synergy volume ([7]; in combination with enfuviritide): 115 ± 39.5 μM^2%
mean synergy volume ([7]; in combination with lamivudine): 180 ± 128 μM^2%
mean synergy volume ([7]; in combination with lopinavir): 212 ± 62.2 μM^2%
mean synergy volume ([7]; in combination with nelfinavir): 282 ± 61.5 μM^2%
mean synergy volume ([7]; in combination with ritonavir): 143 ± 33.5 μM^2%
mean synergy volume ([7]; in combination with stavudine): 110 ± 68 μM^2%
selection of resistant virus (HIV-1IIIB [8]): did not result in resistance
